Results published in ChEMBL document CHEMBL2069237, “3-Hydroxy-3-methylglutaryl flavonol glycosides from Oxytropis falcata” (2012).

The compounds below were run on RAW264.7 (assay: Antiinflammatory activity in mouse RAW264.7 cells assessed as inhibition of lipopolysaccharide-induced nitric oxide production at 50 uM pre-incubated for 4 hrs before LPS challenge for 24 hrs by Griess assay).
Type: functional
Summary of the method: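 RAW 264.7 murine macrophages grown in DMEM with 10% FBS, 2 mmol/L L-glutamine, penicillin/streptomycin, 37 °C, 5% CO2. Cells (5 × 10^5/mL) preincubated 8 h, given compound at 10 or 50 μM for 4 h, then LPS (final 1 μg/mL) for 24 h. Nitrite in supernatant measured by Griess reagent, absorbance 570 nm, against sodium nitrite standard; expressed as % inhibition.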
Compound `C[C@@H]1O[C@@H](OC[C@H]2O[C@@H](Oc3c(-c4ccc(O)cc4)oc4cc(O[C@@H]5O[C@@H](C)[C@H](O)[C@@H](O)[C@H]5O)cc(O)c4c3=O)[C@H](O)[C@@H](O)[C@@H]2O)[C@H](O)[C@H](O)[C@H]1O` has an inhibition at 50 µM of less than 5%.
`C[C@@H]1O[C@@H](OC[C@H]2O[C@@H](Oc3c(-c4ccc(O)cc4)oc4cc(O)cc(O)c4c3=O)[C@H](O)[C@@H](O)[C@H]2O)[C@H](O)[C@H](O)[C@H]1O` was tested, and the inhibition at 50 µM was less than 5%.
Work on `O=C(/C=C/c1ccccc1)c1ccc(O)cc1O` [2',4'-DIHYDROXYCHALCONE] yielded an inhibition at 50 µM of 40.1%.
`CC1O[C@@H](OC[C@H]2O[C@@H](Oc3c(-c4ccc(O)cc4)oc4cc(O)cc(O)c4c3=O)C(O[C@@H]3O[C@H](C)[C@H](O)C(O)C3O)C(O)[C@H]2O)C(O)[C@@H](O)[C@H]1O` (stereo partly specified) [MAURITIANIN] showed an inhibition at 50 µM of less than 5%.
`COc1cc(O)c2c(=O)c(O[C@@H]3O[C@H](COC(=O)C[C@@](C)(O)CC(=O)O)[C@H](O)[C@H](O)[C@H]3O[C@@H]3O[C@@H](C)[C@H](O)[C@@H](O)[C@H]3O)c(-c3ccc(O)cc3)oc2c1` [OXYTROFLAVOSIDE A] gave an inhibition at 50 µM of less than 5%.
In the case of `COc1cc(O)c2c(=O)c(O[C@@H]3O[C@H](CO)[C@H](O)[C@H](OC(=O)C[C@@](C)(O)CC(=O)O)[C@H]3O[C@@H]3O[C@@H](C)[C@H](O)[C@@H](O)[C@H]3O)c(-c3ccc(O)cc3)oc2c1` [OXYTROFLAVOSIDE B], the inhibition at 50 µM is reported as less than 5%.
`COc1cc(O)c2c(=O)c(O[C@@H]3O[C@H](CO)[C@H](OC(=O)C[C@@](C)(O)CC(=O)O)[C@H](O)[C@H]3O[C@@H]3O[C@@H](C)[C@H](O)[C@@H](O)[C@H]3O)c(-c3ccc(O)cc3)oc2c1` [OXYTROFLAVOSIDE C] was tested, and the inhibition at 50 µM was less than 5%.
`COc1cc(O)c2c(=O)c(O[C@@H]3O[C@H](COC(=O)C[C@@](C)(O)CC(=O)O)[C@H](O)[C@H](O)[C@H]3O)c(-c3ccc(O)cc3)oc2c1` [OXYTROFLAVOSIDE D] showed an inhibition at 50 µM of less than 5%.
With `COc1cc(O)c2c(=O)c(O[C@@H]3O[C@H](COC(=O)C[C@@](C)(O)CC(=O)O)[C@H](O)[C@H](O)[C@H]3O)c(-c3ccc(O[C@@H]4O[C@H](CO)[C@@H](O)[C@H](O)[C@H]4O)cc3)oc2c1` [OXYTROFLAVOSIDE E] the inhibition at 50 µM was less than 5%.
For `COc1cc(O)c2c(=O)c(O[C@@H]3O[C@H](CO)[C@H](O)[C@H](O)[C@H]3O[C@@H]3O[C@@H](C)[C@H](O)[C@@H](O)[C@H]3O)c(-c3ccc(O)cc3)oc2c1` [OXYTROFLAVOSIDE F], the inhibition at 50 µM was less than 5%.
`COc1cc(O)c2c(=O)c(O[C@@H]3O[C@H](CO[C@@H]4O[C@@H](C)[C@H](O)[C@@H](O)[C@H]4O)[C@H](O)[C@H](O)[C@H]3O[C@@H]3O[C@@H](C)[C@H](O)[C@@H](O)[C@H]3O)c(-c3ccc(O)cc3)oc2c1` [OXYTROFLAVOSIDE G] gave an inhibition at 50 µM of less than 5%.
